Data as given in ChEMBL document CHEMBL4011632, “Design, Synthesis, and Evaluation of Thiazolidine-2,4-dione Derivatives as a Novel Class of Glutaminase Inhibitors” (J Med Chem, 2017).
Calls of active or inactive are those of the source. No cut-off for these calls is given here.

Key:
[1] = Inhibition of recombinant human His-tagged KGA R387L mutant expressed in Escherichia coli BL21(DE3)pLysS using glutamine substrate preincubated for 10 mins followed by substrate addition measured after 60 mins
Homo sapiens [2] = species: Homo sapiens; assay: Selectivity ratio of IC50 for recombinant human His-tagged KGA R387A mutant expressed in Escherichia coli BL21(DE3)pLysS to IC50 for human His-tagged KGA (L123 to L669 residues) expressed in Escherichia coli BL21(DE3)pLysS
[3] = Oral bioavailability in Sprague-Dawley rat at 1 mg/kg by HPLC-MS analysis; type: ADME, organism-based; details: in vivo
Outline: (§1)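 Male rats (330−380 g, 9−10 weeks old), jugular-vein cannulated 1 day before dosing, n = 3. Dosed iv in DMA/PEG400 (20%/80%, v/v) or po in 1% CMC/0.5% Tween-80. Blood (100 μL) drawn at 0, 2 min, 5 min (iv only), 15 and 30 min, and 1, 2, 4, 6, 8 and 24 h. Plasma measured by LC-MS/MS; parameters from noncompartmental analysis.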

Homo sapiens [4] = species: Homo sapiens; assay: Selectivity ratio of IC50 for recombinant human His-tagged KGA K507A mutant expressed in Escherichia coli BL21(DE3)pLysS to IC50 for human His-tagged KGA (L123 to L669 residues) expressed in Escherichia coli BL21(DE3)pLysS
[5] = Inhibition of recombinant human His-tagged KGA S384A mutant expressed in Escherichia coli BL21(DE3)pLysS using glutamine substrate preincubated for 10 mins followed by substrate addition measured after 60 mins
[6] = Cmax in Sprague-Dawley rat at 1 mg/kg, po by HPLC-MS analysis; type: ADME, organism-based; set-up: dose 1 mg/kg, route oral; details: in vivo; outline: as §1
[7] = Volume of distribution at steady state in Sprague-Dawley rat at 0.1 mg/kg, iv by HPLC-MS analysis; type: ADME, organism-based; details: in vivo, read-out: Vdss
Outline: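 Male rats (330−380 g, 9−10 weeks old), quarantined 1 week, jugular-vein cannula implanted 1 day before dosing; n = 3. Single iv dose in DMA/PEG400 (20%/80%, v/v). Blood (100 μL) was drawn via cannula at 0, 2, 5, 15, 30 min and 1, 2, 4, 6, 8, 24 h and kept on ice. Plasma was analysed by HPLC−MS/MS. Vss came from noncompartmental analysis.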

[8] = Inhibition of recombinant human His-tagged KGA K507A mutant expressed in Escherichia coli BL21(DE3)pLysS using glutamine substrate preincubated for 10 mins followed by substrate addition measured after 60 mins
[9] = target: T1, Peroxisome proliferator-activated receptor delta (Homo sapiens) (UniProt Q03181); assay: Transactivation of GAL4-DBD fused human PPARdelta LBD (165 to 441 residues) expressed in African green monkey CV1 cells after 18 to 24 hrs by luciferase reporter gene assay; type: cell-based
T1 sequence (whole entry): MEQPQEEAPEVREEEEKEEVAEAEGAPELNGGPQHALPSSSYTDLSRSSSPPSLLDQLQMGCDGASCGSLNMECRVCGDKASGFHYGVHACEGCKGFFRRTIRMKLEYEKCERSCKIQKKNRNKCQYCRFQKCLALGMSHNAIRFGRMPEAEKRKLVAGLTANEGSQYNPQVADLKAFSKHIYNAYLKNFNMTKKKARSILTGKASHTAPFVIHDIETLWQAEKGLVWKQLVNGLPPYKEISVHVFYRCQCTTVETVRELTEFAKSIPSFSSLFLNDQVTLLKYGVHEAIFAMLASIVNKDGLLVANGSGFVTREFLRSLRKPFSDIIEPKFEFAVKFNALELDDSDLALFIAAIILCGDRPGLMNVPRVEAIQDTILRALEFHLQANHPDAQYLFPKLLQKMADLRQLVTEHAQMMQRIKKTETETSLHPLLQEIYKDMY

[10] = target: T2, Peroxisome proliferator-activated receptor gamma (Homo sapiens) (UniProt P37231); assay: Transactivation of GAL4-DBD fused human PPARgamma LBD (199 to 477 residues) expressed in African green monkey CV1 cells after 18 to 24 hrs by luciferase reporter gene assay; type: cell-based
T2 sequence (whole entry): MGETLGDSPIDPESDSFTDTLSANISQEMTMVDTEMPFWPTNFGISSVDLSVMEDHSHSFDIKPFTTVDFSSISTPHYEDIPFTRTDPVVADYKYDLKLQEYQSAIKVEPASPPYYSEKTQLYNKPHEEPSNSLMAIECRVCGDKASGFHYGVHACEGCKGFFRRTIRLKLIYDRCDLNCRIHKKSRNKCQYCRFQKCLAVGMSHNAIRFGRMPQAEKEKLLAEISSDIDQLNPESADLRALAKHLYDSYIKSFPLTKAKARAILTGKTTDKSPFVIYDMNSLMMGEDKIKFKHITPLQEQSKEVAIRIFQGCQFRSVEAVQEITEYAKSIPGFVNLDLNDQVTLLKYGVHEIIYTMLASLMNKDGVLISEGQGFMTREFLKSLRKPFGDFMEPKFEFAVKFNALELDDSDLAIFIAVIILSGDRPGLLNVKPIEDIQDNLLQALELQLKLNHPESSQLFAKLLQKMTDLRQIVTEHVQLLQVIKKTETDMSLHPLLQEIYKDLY

[11] = target: T3, Peroxisome proliferator-activated receptor alpha (Homo sapiens) (UniProt Q07869); assay: Transactivation of GAL4-DBD fused human PPARalpha LBD (193 to 469 residues) expressed in African green monkey CV1 cells after 18 to 24 hrs by luciferase reporter gene assay; type: cell-based
T3 sequence (whole entry): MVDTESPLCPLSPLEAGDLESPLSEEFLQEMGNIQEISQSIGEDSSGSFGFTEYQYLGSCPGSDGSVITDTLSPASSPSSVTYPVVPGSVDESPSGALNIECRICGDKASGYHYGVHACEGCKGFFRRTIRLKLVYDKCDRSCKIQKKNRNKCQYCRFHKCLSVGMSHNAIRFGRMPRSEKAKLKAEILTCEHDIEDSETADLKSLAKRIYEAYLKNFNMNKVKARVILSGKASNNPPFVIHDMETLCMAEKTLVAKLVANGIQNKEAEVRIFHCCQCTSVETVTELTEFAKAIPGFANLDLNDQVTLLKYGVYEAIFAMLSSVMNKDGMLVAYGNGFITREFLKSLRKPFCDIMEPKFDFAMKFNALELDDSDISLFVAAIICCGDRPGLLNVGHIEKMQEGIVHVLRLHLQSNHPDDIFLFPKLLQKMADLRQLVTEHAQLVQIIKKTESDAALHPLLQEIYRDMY

[12] = Total clearance in Sprague-Dawley rat at 2 mg/kg, iv by HPLC-MS analysis; type: ADME, organism-based; details: in vivo
Outline: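 Male rats (330−380 g, 9−10 weeks old), jugular-vein cannulated 1 day before dosing, n = 3. Dosed iv in DMA/PEG400 (20%/80%, v/v) or po in 1% CMC/0.5% Tween-80. Plasma measured by LC-MS/MS; parameters from noncompartmental analysis.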

[13] = AUC (0 to infinity) in Sprague-Dawley rat at 2 mg/kg, iv by HPLC-MS analysis; type: ADME, organism-based; set-up: dose 2 mg/kg, route intravenous, time infinity; details: in vivo; outline: as §1
[14] = target: Glutaminase 1/2 (Homo sapiens) (UniProt O94925+Q9UI32); details: 3.13 to 100 uM
Sequence of Glutaminase 1/2 (Homo sapiens) (O94925 whole entry, looked up): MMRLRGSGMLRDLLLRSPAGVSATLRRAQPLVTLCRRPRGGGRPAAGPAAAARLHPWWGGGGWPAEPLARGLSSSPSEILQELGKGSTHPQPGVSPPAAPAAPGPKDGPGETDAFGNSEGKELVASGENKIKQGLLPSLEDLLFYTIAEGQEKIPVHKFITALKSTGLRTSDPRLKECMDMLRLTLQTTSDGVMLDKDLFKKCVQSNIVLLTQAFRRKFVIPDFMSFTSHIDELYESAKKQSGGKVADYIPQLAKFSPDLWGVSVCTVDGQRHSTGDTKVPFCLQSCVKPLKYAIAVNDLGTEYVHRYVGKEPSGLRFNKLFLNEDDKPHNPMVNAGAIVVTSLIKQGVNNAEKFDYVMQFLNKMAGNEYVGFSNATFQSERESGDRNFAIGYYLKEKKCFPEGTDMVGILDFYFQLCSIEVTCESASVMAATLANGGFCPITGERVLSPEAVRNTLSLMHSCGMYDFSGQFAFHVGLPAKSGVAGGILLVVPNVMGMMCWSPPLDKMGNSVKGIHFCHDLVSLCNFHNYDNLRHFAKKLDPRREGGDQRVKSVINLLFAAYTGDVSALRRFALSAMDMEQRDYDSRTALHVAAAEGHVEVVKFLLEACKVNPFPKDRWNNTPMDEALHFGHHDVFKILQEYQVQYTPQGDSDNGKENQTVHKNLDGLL
Sequence of Glutaminase 1/2 (Homo sapiens) (Q9UI32 whole entry, looked up): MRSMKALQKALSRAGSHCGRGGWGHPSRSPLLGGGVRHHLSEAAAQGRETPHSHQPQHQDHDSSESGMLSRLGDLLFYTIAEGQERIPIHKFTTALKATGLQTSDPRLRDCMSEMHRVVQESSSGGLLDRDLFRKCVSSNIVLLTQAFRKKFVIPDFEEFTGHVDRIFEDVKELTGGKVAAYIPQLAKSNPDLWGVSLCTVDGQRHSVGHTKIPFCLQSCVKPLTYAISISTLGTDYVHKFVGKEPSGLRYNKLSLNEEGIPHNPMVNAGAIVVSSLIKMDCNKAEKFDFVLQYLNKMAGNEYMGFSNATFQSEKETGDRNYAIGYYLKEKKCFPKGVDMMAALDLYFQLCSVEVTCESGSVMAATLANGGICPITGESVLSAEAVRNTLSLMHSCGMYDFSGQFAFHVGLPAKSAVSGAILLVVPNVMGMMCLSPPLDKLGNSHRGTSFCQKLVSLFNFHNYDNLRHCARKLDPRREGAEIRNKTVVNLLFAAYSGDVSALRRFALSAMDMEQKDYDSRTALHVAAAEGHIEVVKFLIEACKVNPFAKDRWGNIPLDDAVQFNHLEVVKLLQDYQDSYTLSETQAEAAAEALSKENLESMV

| Compound | IC50 [1] [nM] | Ratio IC50 (Homo sapiens [2]) | bioavailability [3] [%] | Ratio IC50 (Homo sapiens [4]) | IC50 [5] [nM] | Cmax [6] [ng/mL] | Vd [7] [L/kg] | IC50 [8] [nM] | Activity [9] | Activity [10] | Activity [11] | clearance [12] [mL/min/kg] | AUC(0-inf) [13] [ng·h/mL] | inhibition [14] |
| --- | --- | --- | --- | --- | --- | --- | --- | --- | --- | --- | --- | --- | --- | --- |
| Cc1cc(/C=C2\SC(=O)NC2=O)c(C)n1-c1ccc(-c2ccc(/C=C3\SC(=O)NC3=O)cc2)cc1 | 1270 | > 490 | 1 | 10.2 | 361 | 16.6 | 0.4 | 1040 |  |  |  |  |  |  |
| Cc1cc(/C=C2\SC(=O)NC2=O)c(C)n1-c1ccc(-c2ccc(/C=C3\SC(=O)NC3=O)c(Cl)c2)cc1 | 770 | 191 |  | 4.7 | 87 |  |  | 269 | inactive | inactive | inactive |  |  |  |
| O=C1NC(=O)/C(=C/c2ccc(-c3ccc(-n4c(-c5cccs5)cc(/C=C5\SC(=O)NC5=O)c4-c4cccs4)cc3)cc2)S1 |  |  |  |  |  |  |  |  | inactive | inactive | inactive | 0.9 | 43600 | Active |
